D1 allo mod = allosteric modulators of human D1 dopamine receptor; P21728; HEK293 D1, CRE-luciferase, dopamine EC30 potentiation; actives deviate in either direction; B-score at 10 µM; actives 5.9% (n = 58,000); AID 641;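 active means luminescence count or its row- and column-corrected plate score outside the 99.7% band of the plate's sample wells, on either side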
M1 agonist = activates the M1 muscarinic receptor; CHO-M1 cells, Fluo-4 calcium fluorescence, agonist mode; stronger effect = higher value; B-score at 10 µM; actives 3% (n = 64,000);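 active means fluorescence rise, raw or as B-score row- and column-corrected plate score, outside the 99.7% band of its plate's samples, either direction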
S1P3 agonist = S1P3 (human) receptor agonism. S1P3 NFAT-BLA reporter cells, FRET ratio; relative to 1 µM S1P, basal subtracted. activation, % at 4.5 µM. actives 0.1% (n = 60,000);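 active means activation above the screen-wide mean plus 3 SD, cut at about 4.5% in these data, passing the limit was not always enough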
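Assay system: stable CHO line with human S1P3, Gα16, NFAT-BLA reporter; Detection: FRET β-lactamase substrate fluorescence, excitation 405 nm, 460/535 nm emission ratio, background-subtracted; Read-out: percent activation versus median 1 µM S1P response, basal-subtracted, per plate; Incubation: cells plated overnight, compound 4 h 37 °C, substrate 2 h RT.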
M1 antagonist = blocks the rat M1 muscarinic receptor response to acetylcholine; CHO-M1 cells, Fluo-4 calcium, ACh EC80 antagonist mode; stronger effect = lower value; P08482; B-score at 10 µM; actives 3.4% (n = 64,000); AID 628;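 active means calcium fluorescence response, raw or row-and-column corrected B-score, differing from the plate sample mean either way at a set confidence level, mostly lower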
Target sequence (P08482 whole entry, looked up): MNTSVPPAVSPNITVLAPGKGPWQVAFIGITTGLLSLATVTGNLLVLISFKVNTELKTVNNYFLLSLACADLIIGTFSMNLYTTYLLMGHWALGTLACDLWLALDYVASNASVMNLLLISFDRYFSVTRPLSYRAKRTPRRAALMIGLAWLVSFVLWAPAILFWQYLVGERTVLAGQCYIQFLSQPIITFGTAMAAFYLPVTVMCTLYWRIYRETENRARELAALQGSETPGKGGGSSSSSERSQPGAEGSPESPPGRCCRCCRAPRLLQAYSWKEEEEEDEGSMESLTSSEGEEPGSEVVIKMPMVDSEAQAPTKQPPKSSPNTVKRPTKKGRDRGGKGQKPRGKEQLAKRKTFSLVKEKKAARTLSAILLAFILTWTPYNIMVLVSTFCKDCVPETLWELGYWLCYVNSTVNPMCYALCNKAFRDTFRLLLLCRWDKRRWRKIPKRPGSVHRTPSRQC
S1P1 ag pot = agonists and agonism potentiators of human S1P1 receptor; activation, % at 9.5 µM; actives 0.57% (n = 56,000); AID 449; S1P1 CRE-bla cells, forskolin, beta-lactamase FRET, potentiator mode; S1P1 agonist co-added at EC20, 2 nM; 100% = saturating reference agonist, 0% = basal; P21453;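 active means activation above a cutoff set at the mean activation of all tested compounds plus 3 SD, cut at about 54% in these data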;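 further: forskolin at 4 µM as EC80 and the EC20 agonist is SEW2871; 100% = SEW2871 at its EC100 plus forskolin at EC80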
M1 antag conf = M1 muscarinic receptor (rat) antagonism, confirmed | actives 43% (n = 1,700) | AID 677 | CHO-M1 cells, Fluo-4 calcium, ACh EC80 antagonism; stronger effect = lower value | calcium response (max-min fluorescence) at 10 µM | shares compounds with M1 antagonist;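 active means calcium response below the same-plate mean of wells given acetylcholine alone at its 80%-effect dose, minus 3 SD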;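 further: raw fluorescence intensity difference in arbitrary instrument units and not normalized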
mGluR4 antag = selectivity test for M1 antagonists: human mGluR4 receptor. actives 0.9% (n = 1,700). shares compounds with M1 antagonist. fluorescence response (max-min) at 10 µM. CHO-mGluR4 calcium flux, Fluo-4 fluorescence, glutamate EC80; stronger effect = lower value;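 active means fluorescence response below the plate's average for near-maximal glutamate wells, less 3 SD of those wells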;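 further: raw unnormalized fluorescence span taken in the window right after glutamate addition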
* = called active by the depositor; . = not tested or not shown. An excerpt weighted towards active compounds, which were near 11% of everything screened.

SMILES	D1 allo mod	M1 agonist	S1P3 agonist	M1 antagonist	S1P1 ag pot	M1 antag conf	mGluR4 antag
CCN1CCN(Cc2c(OC)ccc3ccccc23)CC1	-3.6*	0.58	0	-3*	.	539	247
CCOC(=O)C1CCN(CC(O)COc2ccc(C(C)(C)CC)cc2)CC1 (centres undefined)	.	-0.42	.	-4.7*	.	399	205
CN(C)CCCN1c2ccccc2Sc2ccc(C(F)(F)F)cc21	-5.3	-0.94	-2	-15*	8	24*	273
CCN(CCNS(=O)(=O)c1ccc2[nH]c(=O)sc2c1)c1ccccc1	-0.36	-2.1	-1	-2.4*	32	601	156*
CCOC(=O)C1=C(c2ccccc2)N=C2SCC(=O)N2C1c1ccc2c(c1)OCO2 (centres undefined)	0.27	-0.05	-2	1.1	-17	.	.
CN(C)C(=O)N1CCCC(C(=O)NCc2ccc(F)cc2Cl)C1 (centres undefined)	0.58	0.34	-1	0.12	-8	.	.
CC(=O)OC(C(=O)NCc1ccco1)c1cccnc1 (centres undefined)	-1	0.97	0	-1*	6	657	246
Cc1ccc(CNC(=O)CN(C)S(=O)(=O)c2cccc3nsnc23)cc1	-0.021	-0.053	-1	0.57	-22	.	.
CC(NC(=O)C(NC(=O)C1CCCN1C(=O)OC(C)(C)C)C(C)C)C(N)=O (centres undefined)	0.13	0.18	-1	0.3	-19	.	.
COc1ccc(C(C(=O)OCCN(C)C)c2ccccc2)cc1 (centres undefined)	0.0068	0.49	0	-5.8*	-1	232*	259
CCOC(=O)N1CCN(C(=O)CSCC(=O)Nc2nc(-c3ccccc3)cs2)CC1	-1.1	1.5	1	-0.35	3	.	.
Cc1cc2ccccc2c(=O)n1CC(=O)NCC(=O)N1CCCC1	-0.85	0.45	0	-1.4	1	.	.
COc1ccc(Cn2c(O)cc(=O)[nH]c2=O)cc1	.	-0.24	-1	0.14	22	.	.
CCCSc1nc(N)c2c3c(sc2n1)CN(C)CC3	1	0.63	.	-3.9*	.	485*	213
CCN1CCN(CCCNC(=O)c2cc3sccc3n2CC)CC1	-0.28	-0.031	-1	-1.6*	-23	611	231
Cc1cc(C)nc(SCc2nnc(SCC(=O)N3CCCc4ccccc43)o2)n1	-0.0028	-0.24	-1	0.66	13	.	.
c1ccc2c(c1)nc1sccn12	-0.036	0.91	-1	-2.5*	-9	674	254
O=C(c1ccc(S(=O)(=O)N2CCCCC2)cc1)N1CCN(Cc2ccc3c(c2)OCO3)CC1	0.035	0.059	0	-0.61	-8	.	.
O=C1Nc2ccccc2C1(O)Cc1ccncc1 (centres undefined)	-0.046	-0.19	-1	0.21	16	.	.
N#Cc1c(NC(=O)c2cc(-n3cnnc3)ccc2Cl)sc2c1CCCC2	-0.46	-0.51	-1	-3.2*	36	630	229
CCOC(=O)C1CCCN(C(=O)c2cc3c(C)nc4ccccc4c3o2)C1 (centres undefined)	0.97	-0.44	-2	-2.7*	-36	486*	143*
Cn1c(SCC(=O)N2CCCCC2)nc2c([nH]c3ccccc32)c1=O	-0.59	0.18	0	-3.5*	-27	443*	260
O=C1c2ccccc2C(=O)N1CC1=CCS(=O)(=O)C1	-0.029	-0.4	-1	-2*	-2	531	202
CS(=O)(=O)N(Cc1ccccc1)c1ccccc1C(=O)O	0.1	-0.35	.	0.35	.	.	.
CC1CCN(C(=O)CSc2nc3c(cnn3-c3ccccc3)c(=O)[nH]2)CC1	2	0.55	0	0.01	-13	.	.
SMILES	D1 allo mod	M1 agonist	S1P3 agonist	M1 antagonist	S1P1 ag pot	M1 antag conf	mGluR4 antag
CCN(CC)CCCn1c(=S)[nH]c2ccc(Cl)cc2c1=O	-2.1	0.023	.	-1.4*	.	596	239
O=C(c1ccc2nc(N3CCCCC3)sc2c1)N1CCN(Cc2ccc3c(c2)OCO3)CC1	-1	-2.1	0	-0.95*	-1	366	219
CCN(CCCc1ccccc1)CCCc1ccccc1	-5	-1.2	-3	-13*	-16	18*	256
CCOC(=O)CC(=O)CSc1[nH]c(=O)cc(C)c1C#N	-0.14	0.42	-2	-0.041	-3	.	.
CC(=O)c1c(C)[nH]c(C(=O)OCC(=O)Nc2ncc(Cl)c(C)c2Cl)c1C	1.1	-0.19	0	-15*	-12	567	234
Cc1nnc(C)c2c(C)n(Cc3ccc4c(c3)OCO4)c(C)c12	-0.98	0.25	0	-4.5*	5	535*	203
CCN1CCCC1CNC(=O)c1cc2c(-c3ccc(Cl)cc3)nn(C)c2s1 (centres undefined)	-1.8	0.33	-1	-4*	-55	430	200
CC(=O)C(C(C)=O)c1c(Cl)c(O)c(O)c2c(C(=O)c3ccccc3)coc12	-1.4	2.9	-1	-0.34	40	.	.
Cc1ccc(OCC(=O)Nc2ccc(N3CCOCC3)cc2)cc1	0.07	0.45	-1	-0.73	-6	.	.
Cc1ccc(-c2nc(CSCC(=O)NCCN3CCN(Cc4ccccc4)CC3)c(C)o2)cc1	-1.3	0.019	-1	-5.3*	25	423*	253
CCOc1ccccc1NC(=O)CCN1CCN(S(=O)(=O)c2ccc(Br)cc2)CC1	-0.13	1	0	0.75	-34	.	.
Cn1c(=O)c2c(SCc3cccnc3)nc(CC(C)(C)C)nc2n(C)c1=O	.	-0.34	0	-0.84	-53	.	.
COc1ccc(S(=O)(=O)N2CCCC2C(=O)Nc2nnc(-c3cccnc3)s2)cc1 (centres undefined)	0.97	-0.56	-1	-1.9*	-12	583	270
CCCOc1ccc2oc(=O)c3c(c2c1)CCCN3C(=O)CN1CCN(C(=O)c2ccco2)CC1	-0.32	-0.66	-1	-1.6	-1	.	.
CCOCCCn1c(=N)c(C(=O)NCc2ccc3c(c2)OCO3)cc2c(=O)n3ccccc3nc21	-0.26	-0.15	0	-2.7*	2	438	226
CCOC(=O)c1oc2ccccc2c1NC(=O)c1cccc(OC)c1	0.51	0.36	0	-0.62	-62	.	.
COC(=O)c1ccc(C(=O)OC)c(NC(=O)c2cc3ccccc3o2)c1	-0.18	-0.14	1	0.016	2	.	.
COC(=O)c1ccc(NC(=O)C23CCC(C)(C(=O)O2)C3(C)C)cc1 (centres undefined)	0.73	0.7	.	-0.4	.	.	.
CCc1nc(SCc2ccc(C(=O)OC)o2)c2c(=O)n(C)c(=O)n(C)c2n1	3.8	-1	0	-6.7*	-8	280*	226

Compound activity (PubChem)
